Tests used:
[1] = AUC (0 to last) in high fat fed healthy human at 50 mg, po administered as single dose coadministered with 100 mg of ritonavir; assay type: ADME, organism-based; design: dose 50 mg, route oral, time 0 - last; details: plasma
Summary of the method: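 Fed cohort of 6 healthy men given an FDA-type high-fat breakfast (about 150, 250 and 500 to 600 cal from protein, carbohydrate and fat) 30 min before dosing. Ritonavir 100 mg given 10 h earlier and again with the single oral dose in PEG solution. Plasma sampled to 144 h, LC-MS/MS, noncompartmental analysis.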

[2] = Apparent volume of distribution in terminal phase in healthy human at 75 mg, po administered as single dose; assay type: ADME, organism-based; details: in vivo, read-out: Vz/F
Summary of the method: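 Single fasting oral dose of BILR 355 in PEG solution with 200 ml tap water, given to healthy males. Standard breakfast came 60-90 min after the dose. EDTA plasma was sampled predose to 144 h, stored below −18°C and assayed by LC-MS/MS after protein precipitation. Noncompartmental analysis gave Vz/F. Vss/F = CL/F·(MRTp.o. − 1/Ka), with Ka from compartmental modelling.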

[3] = Mean residence time in healthy human at 12.5 mg, po administered as single dose coadministered with 100 mg of ritonavir; assay type: ADME, organism-based; details: in vivo
[4] = Half life in high fat fed healthy human at 50 mg, po administered as single dose coadministered with 100 mg of ritonavir; assay type: ADME, organism-based; details: in vivo
Homo sapiens [5] = assay: Ratio of Cmax in human at 25 mg, po in presence of 100 mg of ritonavir to Cmax in human at 25 mg, po; assay type: ADME, organism-based; details: in vivo
Homo sapiens [6] = assay: Toxicity in healthy human assessed as occurrence of headache at 5 mg, po administered as single dose relative to control; assay type: organism-based; details: in vivo
[7] = Renal clearance in healthy human at 37.5 mg, po administered as single dose coadministered with 100 mg of ritonavir by high-pressure liquid chromatography-tandem mass spectrometry/mass spectrometry method; assay type: ADME, organism-based, Kidney; details: in vivo, read-out: CL_renal (converted)
Homo sapiens [8] = assay: Toxicity in healthy human assessed as occurrence of frequent bowel movements at 5 mg, po administered as single dose relative to control; assay type: organism-based; details: in vivo
Homo sapiens [9] = assay: Toxicity in healthy human assessed as occurrence of neurological eyelid disorder at 75 mg, po administered as single dose relative to control; assay type: organism-based; details: in vivo
[10] = Renal clearance in healthy human at 50 mg, po administered as single dose by high-pressure liquid chromatography-tandem mass spectrometry/mass spectrometry method; assay type: ADME, organism-based, Kidney; details: in vivo, read-out: CL_renal (converted)
[11] = Mean residence time in healthy human at 12.5 mg, po administered as single dose; assay type: ADME, organism-based; details: in vivo
[12] = Drug excretion in healthy human urine assessed as unchanged drug at 5 mg, po administered as single dose coadministered with 100 mg of ritonavir by high-pressure liquid chromatography-tandem mass spectrometry/mass spectrometry method; assay type: ADME, organism-based; details: read-out: Drug uptake
Summary of the method: (§1)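 Ritonavir 100 mg was given 10 h before and with one oral dose of BILR 355 in PEG solution. Urine was collected by weight as predose blank, then 0-6, 6-24 and 24-72 h, stored at −20°C and assayed by LC-MS/MS. fe = unchanged drug excreted (Ae) as a percentage of dose. Line 50: high-fat breakfast 30 min before dosing.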

Homo sapiens [13] = assay: Toxicity in healthy human assessed as occurrence of migraine at 25 mg, po administered as single dose relative to control; assay type: organism-based; details: in vivo
[14] = Cmax in healthy human at 87.5 mg, po administered as single dose coadministered with 100 mg of ritonavir by high-pressure liquid chromatography-tandem mass spectrometry/mass spectrometry method; assay type: ADME, organism-based; design: dose 87.5 mg, route oral; details: in vivo
Summary of the method: (§2)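 Healthy male volunteers, fasted overnight, got one oral dose of BILR 355 in PEG solution with 200 ml water. Ritonavir 100 mg was given 10 h before and again with the dose. Plasma was sampled (EDTA) from predose to 144 h and assayed by validated LC-MS/MS. Cmax and Vz/F came from noncompartmental analysis. Vss/F = CL/F·(MRTp.o. − 1/Ka), with Ka from compartmental modelling.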

Homo sapiens [15] = assay: Toxicity in high fat fed healthy human assessed as occurrence of fatigue at 50 mg, po administered as single dose coadministered with 100 mg of ritonavir; assay type: organism-based; details: in vivo
Homo sapiens [16] = assay: Toxicity in healthy human assessed as occurrence of headache at 50 mg, po administered as single dose relative to control; assay type: organism-based; details: in vivo
Homo sapiens [17] = assay: Toxicity in healthy human assessed as occurrence of palpitations at 12.5 mg, po administered as single dose relative to control; assay type: organism-based; details: in vivo
Homo sapiens [18] = assay: Toxicity in healthy human assessed as occurrence of maculopapular rash at 75 mg, po administered as single dose relative to control; assay type: organism-based; details: in vivo
[19] = Renal clearance in healthy human at 75 mg, po administered as single dose by high-pressure liquid chromatography-tandem mass spectrometry/mass spectrometry method; assay type: ADME, organism-based, Kidney; details: in vivo, read-out: CL_renal (converted)
[20] = Apparent volume of distribution in terminal phase in healthy human at 12.5 mg, po administered as single dose coadministered with 100 mg of ritonavir; assay type: ADME, organism-based; details: in vivo, read-out: Vz/F; summary of the method: as §2
[21] = Apparent volume of distribution at steady state in healthy human at 75 mg, po administered as single dose coadministered with 100 mg of ritonavir; assay type: ADME, organism-based; details: in vivo, read-out: Vss/F; summary of the method: as §2
[22] = Mean residence time in healthy human at 37.5 mg, po administered as single dose coadministered with 100 mg of ritonavir; assay type: ADME, organism-based; details: in vivo
[23] = Apparent volume of distribution at steady state in healthy human at 5 mg, po administered as single dose coadministered with 100 mg of ritonavir; assay type: ADME, organism-based; details: in vivo, read-out: Vss/F; summary of the method: as §2
[24] = Half life in healthy human at 37.5 mg, po administered as single dose coadministered with 100 mg of ritonavir; assay type: ADME, organism-based; details: in vivo
Homo sapiens [25] = assay: Ratio of AUC (0 to infinity) in human at 12.5 mg, po in presence of 100 mg of ritonavir to AUC (0 to infinity) in human at 12.5 mg, po; assay type: ADME, organism-based; details: in vivo
[26] = Tmax in healthy human at 50 mg, po administered as single dose; assay type: ADME, organism-based; details: in vivo
[27] = AUC (0 to infinity) in healthy human at 75 mg, po administered as single dose coadministered with 100 mg of ritonavir; assay type: ADME, organism-based; design: dose 75 mg, route oral, time infinity; details: plasma
Summary of the method: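 Healthy male volunteers, fasted. Ritonavir 100 mg given 10 h before and again together with single oral BILR 355 in PEG solution. EDTA plasma sampled predose to 144 h. LC-MS/MS assay after protein precipitation. Noncompartmental analysis, AUC by linear up/log down trapezoidal rule; Vss = CL/F·(MRTp.o. − 1/Ka).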

[28] = Apparent volume of distribution in terminal phase in healthy human at 25 mg, po administered as single dose coadministered with 100 mg of ritonavir; assay type: ADME, organism-based; details: in vivo, read-out: Vz/F; summary of the method: as §2
Homo sapiens [29] = assay: Toxicity in healthy human assessed as occurrence of fatigue at 75 mg, po administered as single dose relative to control; assay type: organism-based; details: in vivo
[30] = Tmax in healthy human at 75 mg, po administered as single dose; assay type: ADME, organism-based; details: in vivo
[31] = Drug excretion in healthy human urine assessed as unchanged drug at 75 mg, po administered as single dose coadministered with 100 mg of ritonavir by high-pressure liquid chromatography-tandem mass spectrometry/mass spectrometry method; assay type: ADME, organism-based; details: read-out: Drug uptake; summary of the method: as §1
Homo sapiens [32] = assay: Toxicity in healthy human assessed as occurrence of maculopapular rash at 12.5 mg, po administered as single dose coadministered with 100 mg of ritonavir; assay type: organism-based; details: in vivo

Work on CCN1c2ncc(CCOc3cc[n+]([O-])c4ccccc34)cc2C(=O)N(C)c2cccnc21 [BILR 355] yielded an AUC(0-t) [1] of 7970 ng·h/mL, a Vd/F [2] of 832 L and an MRT [3] of 24.8 h. It also gave a half-life [4] of 11 h, a Ratio (Homo sapiens [5]) of 5.4 and an Activity (Homo sapiens [6]) of 0%. It also gave a CL renal [7] of 4.92 mL/min, an Activity (Homo sapiens [8]) of 0% and an Activity (Homo sapiens [9]) of 16.7%. The CL renal [10] was 9.15 mL/min, the MRT [11] was 6.12 h and the dose excreted [12] was 4.78%. For the same molecule, the Activity (Homo sapiens [13]) was 0%, the Cmax [14] was 838 ng/mL and the Activity (Homo sapiens [15]) was 16.7%. The Activity (Homo sapiens [16]) was 16.7%, the Activity (Homo sapiens [17]) was 0% and the Activity (Homo sapiens [18]) was 0%. The CL renal [19] was 10.2 mL/min, the Vd/F [20] was 149 L and the Vd/F [21] was 105 L. It also gave an MRT [22] of 16.9 h, a Vd/F [23] of 166 L and a half-life [24] of 11 h. The Ratio (Homo sapiens [25]) was 31, the Tmax [26] was 0.667 h and the AUC(0-inf) [27] was 12300 ng·h/mL. The Vd/F [28] was 97.6 L, the Activity (Homo sapiens [29]) was 16.7% and the Tmax [30] was 0.667 h. For the same molecule, the dose excreted [31] was 5.44% and the Activity (Homo sapiens [32]) was 0%.

— ChEMBL document CHEMBL1629563, “Pharmacokinetic and safety evaluation of BILR 355, a second-generation nonnucleoside reverse transcriptase inhibitor, in healthy volunteers” (Antimicrob Agents Chemother, 2008)
